Data on 19 molecules can be found in paper PMC7416570 (ACS chemical biology, 2020).

“Also recorded” adds a separate entry of the source. Where no end group is shown, it is not given here.

Series [1] has as its target T1, hPD-L2* (Homo sapiens, UniProt Q9BQ51).
T1 sequence (Q9BQ51 20-220): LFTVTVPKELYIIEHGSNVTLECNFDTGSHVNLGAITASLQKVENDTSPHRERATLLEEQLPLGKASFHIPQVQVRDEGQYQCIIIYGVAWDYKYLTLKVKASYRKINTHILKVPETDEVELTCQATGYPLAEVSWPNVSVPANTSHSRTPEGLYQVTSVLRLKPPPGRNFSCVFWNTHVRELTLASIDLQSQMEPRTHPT
As to the kind of experiment: Radiolabeled binding assay on immobilized hPD-L2*. The following applies: radioactive binding assay. The method, boiled down: (§1)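 Peptide mRNA was translated in rabbit reticulocyte lysate with [35S]-methionine (2 μCi per 10 pmol template, 30 °C, 1 h). The resulting fusions were purified on oligo-dT agarose and tested for pull-down by the immobilized target protein, read as bead-retained radioactivity.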

The target in series [2] is T2, hPD-L1 (Homo sapiens, UniProt Q9NZQ7). As to the kind of experiment: Radiolabeled binding assay on immobilized hPD-L1*. As to conditions: radioactive binding assay. In short, it runs like this: as §1
The target of series [3] is hPD-L1/mPD-1 interaction (Homo sapiens, UniProt Q9NZQ7). As to the kind of experiment: ELISA/IP assay of the hPD-L1/mPD-1 interaction. As to conditions: 10 μM SPAM, hPD-L1 and mPD-1 100 nM. Type of series: biochemical.
Series [4] has as its target hPD-L1 expressed on CHO-hPD-L1 cells (Homo sapiens, UniProt Q9NZQ7). As to the kind of experiment: Antibody competition by flow cytometry, CHO-hPD-L1. It counts as cell-based. As to conditions: pre-treatment 0–20 μM.
Series [5] deals with mPD-L1 (Mus musculus, UniProt Q9EP73). As to the kind of experiment: Radiolabeled binding assay on immobilized mPD-L1. As to conditions: radioactive binding assay. The method, boiled down:
as §1

Series [6] addresses T2, hPD-L1. The experiment in a line: Radiolabeled binding assay on immobilized hPD-L1. As to conditions: for effect of mutation on hPD-L1 binding (alanine scanning): [35S]-labeled SPAM variants, binding normalized to [35S]-SPAM, n=3.
Series [7] is described as follows: Serum stability of [35S]-SPAM read out by binding to hPD-L1. It counts as in vitro ADME. As to conditions: [35S]-labeled SPAM, 25% human serum, 37 °C, up to eight hours.
The target in series [8] is T2, hPD-L1. As to conditions: read-out: previously reported KD values PD-1/hPD-L1; cited from earlier work.

Chain of mPD-L1 (Q9EP73 19-239 limits assumed): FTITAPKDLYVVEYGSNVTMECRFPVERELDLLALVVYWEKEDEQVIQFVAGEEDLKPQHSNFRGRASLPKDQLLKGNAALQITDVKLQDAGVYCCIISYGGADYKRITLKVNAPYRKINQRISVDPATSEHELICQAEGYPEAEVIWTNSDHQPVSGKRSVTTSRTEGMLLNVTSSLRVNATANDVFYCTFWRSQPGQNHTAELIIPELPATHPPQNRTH

As for `C#CC[C@H](NC(=O)CNC(=O)[C@H](CO)NC(=O)[C@H](C)NC(=O)[C@H](Cc1ccc(O)cc1)NC(=O)[C@H](Cc1c[nH]cn1)NC(=O)[C@H](CC(C)C)NC(=O)[C@@H](NC(=O)[C@H](Cc1c[nH]c2ccccc12)NC(=O)[C@H](Cc1ccccc1)NC(=O)[C@H](CCCCN)NC(=O)[C@H](CC(N)=O)NC(=O)[C@H](CC(C)C)NC(=O)[C@@H](NC(=O)[C@H](Cc1c[nH]cn1)NC(=O)[C@H](CC(=O)O)NC(=O)[C@H](CC(C)C)NC(=O)[C@H](Cc1ccccc1)NC(=O)[C@@H](NC(=O)[C@@H]1CCCN1C(=O)[C@@H](N)CCSC)[C@@H](C)CC)[C@@H](C)CC)[C@@H](C)CC)C(N)=O` (stereo in doubt) [SPAM], the “[35S]-labeled SPAM binding to hPD-L2*” value in series [1] is listed as “no significant binding; also recorded: essentially no binding”. Further, the “[35S]-labeled SPAM binding to hPD-L1*” value in series [2] is recorded as “captured”. Further, the “disruption of PD-1 binding to hPD-L1 at 10 μM” value in series [3] is “almost completely disrupted”. Also, the “blocking of Fluorescein-16373 binding to CHO-hPD-L1” value in series [4] (50 nM FAM-16373, flow cytometry) is “blocking”. The “blocking of Fluorescein-16377 binding to CHO-hPD-L1” value in series [4] (50 nM FAM-16377, flow cytometry) is listed as “blocking”. Also, the “[35S]-labeled SPAM binding to mPD-L1” value in series [5] is listed as “no significant binding; also recorded: not pulled-down; also recorded: essentially no binding”. Besides, in series [6] (75 pmol hPD-L1 on streptavidin agarose, 4 °C, 1 h), the “[35S]-labeled SPAM binding to immobilized hPD-L1” value is listed as “efficiently pulled-down”. The “loss of binding to hPD-L1 after incubation in human serum” value in series [7] is ~ 25%.
Take “A18: SPAM variant with glycine substituted for alanine at position 18 (MPIFLDHILNKFWILHYGGSGSSG; also: [35S]-labeled methionine, peptide-RNA fusion)”: the “effect of mutation on hPD-L1 binding (alanine scanning)” value (“effect of mutation on hPD-L1 binding” below) in series [6] is on record as “completely abolished”.
On the same count and under the same terms, with “D6A: SPAM variant with alanine substituted at position 6 (MPIFLAHILNKFWILHYAGSGSSG; also: [35S]-labeled methionine, peptide-RNA fusion)” the entry was “completely abolished”; with “F4A: SPAM variant with alanine substituted at position 4 (MPIALDHILNKFWILHYAGSGSSG; also: [35S]-labeled methionine, peptide-RNA fusion)”, “little or no significant influence”.
The same measure, in the same setting: for “F12A: SPAM variant with alanine substituted at position 12 (MPIFLDHILNKAWILHYAGSGSSG; also: [35S]-labeled methionine, peptide-RNA fusion)” the value was “completely abolished”; for “H7A: SPAM variant with alanine substituted at position 7 (MPIFLDAILNKFWILHYAGSGSSG; also: [35S]-labeled methionine, peptide-RNA fusion)”, “completely abolished”; for “H16A: SPAM variant with alanine substituted at position 16 (MPIFLDHILNKFWILAYAGSGSSG; also: [35S]-labeled methionine, peptide-RNA fusion)”, “completely abolished”.
As to “I3A: SPAM variant with alanine substituted at position 3 (MPAFLDHILNKFWILHYAGSGSSG; also: [35S]-labeled methionine, peptide-RNA fusion)”, in series [6], the “effect of mutation on hPD-L1 binding” value is recorded as “little or no significant influence”.
As for “I8A: SPAM variant with alanine substituted at position 8 (MPIFLDHALNKFWILHYAGSGSSG; also: [35S]-labeled methionine, peptide-RNA fusion)”, in series [6], the “effect of mutation on hPD-L1 binding” value is reported as “little or no significant influence”.
Same read-out and setting: with “I14A: SPAM variant with alanine substituted at position 14 (MPIFLDHILNKFWALHYAGSGSSG; also: [35S]-labeled methionine, peptide-RNA fusion)” the entry was “completely abolished”; with “K11A: SPAM variant with alanine substituted at position 11 (MPIFLDHILNAFWILHYAGSGSSG; also: [35S]-labeled methionine, peptide-RNA fusion)”, “completely abolished”.
Same read-out and setting: with “L5A: SPAM variant with alanine substituted at position 5 (MPIFADHILNKFWILHYAGSGSSG; also: [35S]-labeled methionine, peptide-RNA fusion)” the entry was “little or no significant influence”.
The same measure, in the same setting: for “L9A: SPAM variant with alanine substituted at position 9 (MPIFLDHIANKFWILHYAGSGSSG; also: [35S]-labeled methionine, peptide-RNA fusion)” the value was “little or no significant influence”; for “L15A: SPAM variant with alanine substituted at position 15 (MPIFLDHILNKFWIAHYAGSGSSG; also: [35S]-labeled methionine, peptide-RNA fusion)”, “completely abolished”.
Regarding “MRIFAVFIFMTYWHLLNA [hPD-L1 signal peptide, reference compound]”, the “binding of hPD-L1 signal peptide-mRNA fusion to hPD-L1 beads” value in series [6] (streptavidin agarose beads loaded with 1.1 μM hPD-L1 (1,100 pmol)) is “some binding”.
As to “N10A: SPAM variant with alanine substituted at position 10 (MPIFLDHILAKFWILHYAGSGSSG; also: [35S]-labeled methionine, peptide-RNA fusion)”, the “effect of mutation on hPD-L1 binding” value in series [6] is “completely abolished”.
On the same count and under the same terms, for “P2A: SPAM variant with alanine substituted at position 2 (MAIFLDHILNKFWILHYAGSGSSG; also: [35S]-labeled methionine, peptide-RNA fusion)” the value was “decreased levels of hPD-L1 binding”; for “W13A: SPAM variant with alanine substituted at position 13 (MPIFLDHILNKFAILHYAGSGSSG; also: [35S]-labeled methionine, peptide-RNA fusion)”, “completely abolished”.

B1: mPD-1: extracellular domain of murine PD-1 (L25 to S157, C83S) with HA tag and His tag (protein)
chain: MALEVPNGPWRSLTFYPAWLTVSEGANATFTCSLSNWSEDLMLNWNRLSPSNQTEKQAAFSNGLSQPVQDARFQIIQLPNRHDFHMNILDTRRNDSGIYLCGAISLHPKAKIEESPGAELVVTERILETSTRYPS
modifications: left off: HA tag (…), C-terminal, kept | His tag, C-terminal, state not stated
With B1, in series [8], the Kd was 4 to 8 µM.
